Measurements taken from paper PMC4289021 (Nature, 2014).
Substitutions are numbered along the chain they refer to.

Assays:
RNF146 WWE domain = conditions: cited from earlier work
K61D RNF146(RING-WWE) = molecular target: T1, K61D RNF146(RING-WWE) (Mus musculus, UniProt Q9CZW6, K63D); assay: ITC, iso-ADPr binding to K61D RNF146; conditions: 25 °C, K61D mutant
T1 sequence (Q9CZW6 32-185 K63D): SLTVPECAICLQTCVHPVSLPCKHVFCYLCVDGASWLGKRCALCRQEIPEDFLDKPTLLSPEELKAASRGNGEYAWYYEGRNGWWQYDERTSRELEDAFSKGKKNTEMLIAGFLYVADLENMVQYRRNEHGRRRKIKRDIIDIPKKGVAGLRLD
Summary of the method: (§1)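 Calorimetry at 25 °C on untagged mouse RNF146(RING-WWE), wild type or site-directed mutants. Protein and iso-ADPr were exchanged by Superdex 75 SEC into 20 mM HEPES pH 7.5, 150 mM NaCl, 1 mM DTT. Cell held ~15–20 μM protein. Ligand ~500 μM in the same buffer. Both were degassed. Injections of 5 μL every 5 min, 25–40 total. Kd came from a one-site model fit.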

K61A RNF146(RING-WWE) = molecular target: T2, K61A RNF146(RING-WWE) (Mus musculus, UniProt Q9CZW6, K63A); assay: ITC, iso-ADPr binding to K61A RNF146; conditions: 25 °C, K61A mutant
T2 sequence (Q9CZW6 32-185 K63A): T1 sequence (Q9CZW6 32-185 K63D) with D32A
Summary of the method: as §1

RNF146(RING-WWE) K61D = assay: E2~Ub/lysine reactivity assay, K61D mutant; assay type: biochemical, mouse; conditions: 8 μM E3, 25 μM iso-ADPr
Summary of the method: (§2)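 Mouse RNF146(RING-WWE) (residues 30–183), made from a GST-tagged construct with TEV cleavage, or His6-T7-tagged full-length RNF146. UbcH5~Ub was charged by wheat E1 (1.5 μM) with 100 μM E2, 200 μM K0 Ub, 2.5 mM MgCl2 and 2 mM ATP in PBS at 37 °C for 30 min, then SEC-purified. Final: 25 μM E2, 4 or 8 μM E3, ± iso-ADPr. Started with 40 mM L-lysine at 35 °C; sampled 1–15 min; non-reducing SDS-PAGE, Coomassie/Oriole stain.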

[1] = test system: full-length RNF146 or RNF146(RING-WWE); assay: E2~Ub/lysine reactivity assay with UbcH5; assay type: biochemical, human
Summary of the method: as §2

RNF146 WWE domain alone = conditions: previously published; cited from earlier work
[2] = molecular target: T3, RNF146(RING-WWE) (residues 30–183) (Mus musculus, UniProt Q9CZW6); assay: ITC, iso-ADPr binding to WT RNF146
T3 sequence (Q9CZW6 32-185): T1 sequence (Q9CZW6 32-185 K63D) with D32K

Nc1ncnc2c1ncn2[C@@H]1O[C@H](COP(=O)(O)OP(=O)(O)OC[C@H]2OC(O)[C@H](O)[C@@H]2O)[C@@H](O)[C@H]1O (stereo partly drawn) [ADPr, ADP-ribose]
binding to WWE domain (RNF146 WWE domain): does not bind

Nc1ncnc2c1ncn2[C@@H]1O[C@H](COP(=O)(O)O)[C@@H](O)[C@H]1O[C@@H]1O[C@H](COP(=O)(O)O)[C@@H](O)[C@H]1O [iso-ADPr]
Kd (K61D RNF146(RING-WWE)): 457 nM | Kd (K61A RNF146(RING-WWE)): 214 nM | activation of E2~Ub/lysine reactivity (RNF146(RING-WWE) K61D): not activated | iso-ADPr concentration up to which the rate of E2~Ub/lysine reactivity increases ([1]; 3 min after lysine addition, 1.2 equiv.): 5 µM | activation of Ub transfer from UbcH5~Ub to lysine ([1]; ligand added to full-length RNF146 or RING-WWE fragment, not RING-only construct): robust activation | Kd (RNF146 WWE domain alone): 372 nM | Kd ([2]; ITC, 25 °C, one-site model): 39 nM | binding to RNF146(RING-WWE) relative to the WWE domain alone ([2]; ratio of Kd 39 nM vs 372 nM): ten times tighter
